Screening data from PubChem BioAssay.
GPR7 antag = human neuropeptides B/W receptor 1 antagonism. P48145. GPR7-expressing cells, fluorescence antagonist assay. inhibition, % at 4.4 µM. 290,000 tested, 1.1% active. AID 1861; in the data active = inhibition above about 16%, passing the limit was not always enough;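 also: cells stimulated with the agonist NPW; 0% = agonist with vehicle and 100% = vehicle without agonist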
Target sequence (P48145 whole entry, looked up): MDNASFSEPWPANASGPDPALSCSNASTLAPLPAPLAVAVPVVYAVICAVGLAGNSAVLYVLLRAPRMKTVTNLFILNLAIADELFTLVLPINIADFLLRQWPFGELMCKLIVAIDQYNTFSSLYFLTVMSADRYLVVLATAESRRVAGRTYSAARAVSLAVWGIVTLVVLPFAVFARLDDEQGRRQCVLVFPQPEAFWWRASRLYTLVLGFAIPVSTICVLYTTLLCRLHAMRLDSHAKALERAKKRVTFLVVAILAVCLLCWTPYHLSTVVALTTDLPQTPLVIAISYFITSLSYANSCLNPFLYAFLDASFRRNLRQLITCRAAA
OX1R antag-1 = antagonists of human orexin 1 receptor; O43613; CHO/OX1R cells, Fluo-8 calcium fluorescence, orexin A; inhibition, % at 5 µM; 330,000 tested, 0.43% active; AID 434989;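 active = inhibition above its plate's threshold, mean inhibition of all tested compounds on the plate plus 3 SD, cut at about 37% in these data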;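 also: 0% = orexin A challenge wells and 100% = SB-334867-A antagonist wells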
CHO parental Ca = signal in parental CHO cells, OX1R antagonist counter-screen. parental CHO-K1, ATP-induced calcium, Fluo-8 fluorescence. inhibition, % at 5.6 µM. 330,000 tested, 0.63% active. AID 463079;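 active = inhibition above that plate's mean sample inhibition plus 3 SD, cut at about 26% in these data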;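 also: 0% = ATP-challenged DMSO wells and 100% = DMSO wells without ATP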
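test system = CHO parental line | reagent = ATP stimulus | measured by = intracellular calcium via Fluo-8 no-wash fluorescent dye | control set = ATP and no-ATP DMSO wells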
OX1R antag-2 = antagonists of human orexin 1 receptor (OX1R) | 330,000 tested, 1.8% active | OX1R-expressing cells, FRET antagonist read-out | inhibition, % at 6.6 µM; in the data active = inhibition mostly above about 38%, no sharp cut-off; inactive = mostly below about 40%;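 also: 0% = agonist challenge alone and 100% = reference antagonist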
TAAR1 antag = human TAAR1 antagonism. CHO RD-HGA16 TAAR1, Fluo-8 calcium fluorescence, antagonist. inhibition, % at 3 µM. 360,000 tested, 1.5% active;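 active = inhibition above a per-plate cutoff, the mean inhibition of test compounds on that plate plus 3 SD, cut at about 49% in these data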;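 also: 0% = DMSO plus EC80 beta-PEA response and 100% = DMSO alone without agonist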
Target sequence (Q96RJ0 whole entry, looked up): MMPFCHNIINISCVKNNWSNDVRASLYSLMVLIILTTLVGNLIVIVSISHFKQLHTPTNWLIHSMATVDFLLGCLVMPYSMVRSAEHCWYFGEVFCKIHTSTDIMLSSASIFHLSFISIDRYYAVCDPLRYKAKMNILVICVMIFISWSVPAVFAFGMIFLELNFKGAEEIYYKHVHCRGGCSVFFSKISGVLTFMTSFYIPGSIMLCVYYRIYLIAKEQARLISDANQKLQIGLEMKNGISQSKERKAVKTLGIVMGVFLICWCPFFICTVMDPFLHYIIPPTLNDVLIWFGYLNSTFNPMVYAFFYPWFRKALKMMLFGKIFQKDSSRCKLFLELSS
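Test system: CHO RD-HGA16 cells bearing hTAAR1 | Reagent: β-PEA, EC80 | Compound dosing: 3 µM, single point | Schedule: Dye loading 75 min at 37 °C, then 30 min room temperature | Signal: Calcium fluorescence with Fluo-8 | Evaluation: Percent inhibition of PEA-evoked calcium signal, max/basal emission ratio | Control set: DMSO-only wells and EC80 β-PEA-stimulated wells | Repeats: Singlicate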
TAAR1 agonist = human TAAR1 agonism | CHO RD-HGA16 TAAR1, Fluo-8 calcium fluorescence; vehicle wells 0%, saturating PEA agonist 100% | activation, % at 3 µM | 360,000 tested, 0.99% active;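 active = activation above the mean activation of all test compounds in the run plus 3 SD, cut at about 38% in these data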
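Test system: RD-HGA16 (CHO) cells co-expressing Gα16 and hTAAR1 | Doses: Single dose, 3 µM | Schedule: 17-24 h seeding, 75 min 37 °C dye, 30 min RT | Evaluation: % activation from peak over basal fluorescence ratio, DMSO-to-PEA scaled | Technique: Kinetic Fluo-8 calcium fluorescence | Benchmarks: Low control DMSO, high control PEA (EC100)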
TAAR1 ag conf = confirmation of human TAAR1 agonists. shares compounds with TAAR1 agonist. CHO RD-HGA16 TAAR1, Fluo-8 calcium fluorescence; scaled: DMSO 0%, maximal phenethylamine 100%. activation, % at 3 µM. 2,400 tested, 82% active. AID 651783;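 active = activation above a cutoff set at the run's mean compound activation plus 3 SD, cut at about 39% in these data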
Ga16 ag counter = nonselective agonist in parental cells, TAAR1 agonist counter-screen | CHO-Ga16 parental, Fluo-8 calcium fluorescence; normalized to maximal ATP response, DMSO zero | shares compounds with TAAR1 agonist | 2,400 tested, 50% active | AID 651787 | activation, % at 3 µM;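 active = activation above the run cutoff, the mean activation over all tested wells plus 3 SD, cut at about 12% in these data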;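 also: 0% = DMSO wells and 100% = maximal ATP response on the peak over basal ratio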
TAAR1 desens = TAAR1 response desensitization, agonist counter-screen. AID 651951. inhibition, % at 3 µM. 2,400 tested, 46% active. CHO RD-HGA16 hTAAR1, Fluo-8 calcium, beta-PEA response inhibition. shares compounds with TAAR1 agonist;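 active = inhibition above the run cutoff, the mean inhibition of all test compounds plus 3 SD, cut at about 49% in these data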;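 also: beta-PEA stimulus applied at its EC80; loss of beta-PEA calcium signal after compound pretreatment read as receptor desensitization; 0% = DMSO with beta-PEA at EC80 and 100% = DMSO alone without agonist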
Ga16 antag count = nonselective Ga16 antagonism, counter-screen | shares compounds with TAAR1 agonist | inhibition, % at 3 µM | CHO-Ga16 ATP-induced calcium, Fluo-8 fluorescence | AID 651952 | 2,400 tested, 39% active;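 active = inhibition above the plate's mean compound inhibition plus 3 SD, computed per plate, cut at about 22% in these data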;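 also: 0% = EC80 ATP with DMSO and 100% = DMSO wells without ATP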
* hit, by the source's call; nt = no result shown. An excerpt weighted towards active compounds, which were near 4.5% of everything screened.

SMILES	GPR7 antag	OX1R antag-1	CHO parental Ca	OX1R antag-2	TAAR1 antag	TAAR1 agonist	TAAR1 ag conf	Ga16 ag counter	TAAR1 desens	Ga16 antag count
C=CCN1C(=O)/C(=C/C=C2/N(CC)c3ccc(S(=O)(=O)N(C)C)cc3N2CC)SC1=S	-5	18	19	34	74*	107*	90*	91*	87*	88*
O=C(Nc1ccccc1)c1nnsc1S(=O)c1ccc(Cl)cc1 (stereo not drawn)	4	25	25	33	96*	68*	49*	23*	81*	38*
CC(C)(C)c1ccc(OCCNCc2ccccc2)cc1	4	-19	-14	0	14	71*	72*	34*	21	11
COc1ccccc1NC(=O)c1ccccc1S(=O)(=O)c1ccc([N+](=O)[O-])cc1	-18	-14	-20	20	-7	2	nt	nt	nt	nt
CC(C)C(=O)Nc1nnc(CSCc2ccccc2F)s1	-9	-8	-3	9	-12	16	nt	nt	nt	nt
Cc1ccc(S(=O)(=O)N2CCOC2CNC(=O)C(=O)NCCc2ccccc2)cc1 (stereo not drawn)	-10	-19	-5	44	37	58*	82*	1	41	15
COC(=O)c1cc(-c2ccccc2)n(CCN)c1C	nt	-26	-13	19	29	46*	51*	0	26	-1
O=C(NCc1ccccc1)[C@@H]1CCCN1C(=O)[C@H]1CCCN1C(=O)c1ccc(F)cc1F	nt	nt	nt	nt	-19	0	nt	nt	nt	nt
CCOc1ccc(/C=N/NC(=O)c2nnn(-c3nonc3N)c2-c2ccc(OCC)cc2)cc1	-12	-22	-20	13	-15	66*	57*	26*	9	14
COc1ccc(C(=O)NC(=S)NNC(=O)COc2ccccc2)cc1	-5	-19	-6	24	-21	46*	66*	52*	20	23*
CC(=O)N1CCN(C(=O)c2cc(C)oc2C)CC1	nt	0	-4	3	-20	11	nt	nt	nt	nt
Cc1ccc(OCC(=O)NNC(=S)NC(=O)C(C)(C)C)c(Br)c1	-12	-3	-1	6	106*	155*	132*	109*	98*	72*
COCCN(C(=O)C1CCCO1)c1c(N)n(CC(C)C)c(=O)[nH]c1=O (stereo not drawn)	nt	-2	2	5	-2	2	nt	nt	nt	nt
CCCCc1nnc(NC(=O)c2ccccc2OCc2c(C)noc2C)s1	nt	-32	-26	29	-11	1	nt	nt	nt	nt
Cc1ccc(C)c(C(O)c2ncc(-c3cccc(C(F)(F)F)c3)[nH]2)c1 (stereo not drawn)	nt	nt	nt	nt	66*	66*	58*	45*	34	33*
CN(C)S(=O)(=O)c1cccc(NC(=O)c2ccc3c(c2)S(=O)(=O)N=C2CCCCCN23)c1	nt	-13	11	-1	8	1	nt	nt	nt	nt
O=C(Oc1ccc(Cl)c2cccnc12)N1CCOCC1	-12	-7	-22	13	-20	0	nt	nt	nt	nt
Cc1sc(NC(=O)CSc2nnc(COc3ccccc3)n2C)c(C#N)c1C	-11	1	28	7	47	53*	11	4	19	8
CCCCNC(=S)N(Cc1ccco1)Cc1cc2cc3c(cc2[nH]c1=O)OCCO3	-3	-31	-14	17	-18	1	nt	nt	nt	nt
Cc1c(C)c2cc(Cl)c(OCC(=O)NCCCn3ccnc3)cc2oc1=O	0	-14	-16	22	-36	0	nt	nt	nt	nt
COC(=O)CC#C[C@H](C)[C@@H](NS(=O)(=O)c1ccc(C)cc1)C1CCCCC1	nt	nt	nt	nt	1	4	nt	nt	nt	nt
CCCN(CC1CCCO1)C(=O)c1cc(COc2ccc(F)cc2F)on1 (stereo not drawn)	1	-14	-1	19	-15	1	nt	nt	nt	nt
Cc1ccc(Nc2nc(N)nc(N)c2N=O)cc1Cl	nt	nt	nt	nt	-1	75*	109*	29*	37	1
N#C/C(=C\c1ccc(N2CCOCC2)o1)c1nc2ccccc2[nH]1	12	-3	7	32	27	92*	76*	101*	58*	52*
CC(C)CN(C(=O)COC(=O)c1cc2ccccc2oc1=O)C1CCS(=O)(=O)C1 (stereo not drawn)	-2	nt	nt	nt	nt	nt	nt	nt	nt	nt
SMILES	GPR7 antag	OX1R antag-1	CHO parental Ca	OX1R antag-2	TAAR1 antag	TAAR1 agonist	TAAR1 ag conf	Ga16 ag counter	TAAR1 desens	Ga16 antag count
O=C(CN1CCN(c2ccccc2O)CC1)Nc1ccnn1C1CCCC1	nt	-19	-23	2	-6	9	nt	nt	nt	nt
COCCCNCCCCOc1c(Cl)cc(C)cc1Br	-4	-29	-9	2	32	59*	92*	22*	77*	8
O=[N+]([O-])c1ccc(Sc2nc3ccccc3[nH]2)c(Cl)c1	nt	nt	nt	nt	1	0	nt	nt	nt	nt
C[C@H]1CN[C@@H](CCO)/C1=C\c1ccccc1	nt	nt	nt	nt	-2	43*	53*	1	29	10
COc1ccc(CCNC(=S)NC(=O)c2cccc([N+](=O)[O-])c2)cc1OC	4	-28	-20	7	-36	1	nt	nt	nt	nt
Cn1c(-c2ccc3c(c2)OCO3)cnc1NCc1ccccc1	13	-4	-24	6	1	14	nt	nt	nt	nt
CN1/C(=C\C=C2/SC(=S)N(CC(=O)O)C2=O)C(C)(C)c2ccccc21	17	77*	69*	34	84*	235*	114*	121*	66*	61*
CC1(C)CC(=O)C(N=Nc2ccc(Br)cc2)=C(O)C1	-4	-19	-1	10	-31	2	nt	nt	nt	nt
Cc1ccc(S(=O)(=O)n2nc(OC(=O)c3ccccc3F)cc2N)cc1	1	-12	2	1	17	65*	73*	46*	30	11
COc1cc(CN2CCc3ccccc3C2)cc([N+](=O)[O-])c1O	-10	-12	-12	32	59*	98*	98*	1	77*	-6
CC(C)(C)NC(=O)CN(C(=O)CNS(=O)(=O)c1ccc(Cl)cc1)c1ccc2c(c1)OCCO2	5	-23	-22	24	6	72*	100*	45*	25	8
Cc1ccccc1CCNC(=O)c1ccc(Cl)c(S(=O)(=O)N2CC(C)OC(C)C2)c1 (stereo not drawn)	nt	-12	-28	13	5	59*	22	10	20	27*
CC(Oc1ccc(Br)cc1)C(=O)Nc1ccc(S(=O)(=O)Nc2nccs2)cc1 (stereo not drawn)	12	16	28	7	36	35	nt	nt	nt	nt
CCCOc1cc(C)c(S(=O)(=O)N2CCN(C)CC2)cc1C	-6	-35	-17	7	-26	46*	42*	0	-5	-3
